The conditions of data set [1]: release medium vs anhydrous ethanol; cited from earlier work.
In data set [2] the test system is 4T1 cells. Put plainly: MTT cytotoxicity assay. It counts as cell-based, murine. Conditions: Mus musculus. In outline:
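4T1 cells grown in 1640 medium with 5% FBS and 1% penicillin/streptomycin at 37 °C, 5% CO2. Seeded at 2000 cells/well for 24 h, then exposed to a range of test concentrations for 48 h or 72 h. Washed twice with cold PBS, given fresh medium plus MTT for 4 h, formazan dissolved in DMSO, A570 read. Inhibition rate calculated relative to untreated control absorbance.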
For orientation: Tetrazolium assays rely on reduction of a dye to a coloured formazan, in cell work by metabolically active cells.

The test system of data set [3] is 4T1 cell tumor-bearing xenograft model. Put plainly: In vivo antitumor study and histological evaluation. Set-up: species or system female BABL/c mice. In outline: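 Orthotopic 4T1 model: 0.1 mL of 4T1 cells (1 × 107 mL−1) injected into the fourth pair of breast pads. At 50–100 mm3 tumours, mice randomised into three groups (n = 6). Killed day 14; heart, liver, lung, spleen, kidney and tumour fixed in 10% formaldehyde for H&E.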

In general, IC50 refers to the concentration that inhibits the measured activity by half. Read a low IC50 as inhibition by little substance. With `C[C@H]1[C@@H](O)O[C@@H]2O[C@@]3(C)CC[C@H]4[C@H](C)CC[C@@H]1[C@@]24OO3` [DHA-Sol, Dihydroartemisinin], the “stability of DHA in the release medium” value in data set [1] was “degraded quickly in the release medium”. Further, the IC50 is 2.31 ± 0.1 µM in data set [2] (4T1, 48 h) and 0.62 ± 0.02 µM in data set [2] (4T1, 72 h). This molecule showed a tumor volume in data set [3] (after 14 days, i.v. 0.07 mmol DHA kg^−1 on days 1, 3, 5, 7, 9, saline group 3309.68 ± 441.61) of 867.27 ± 117.43 mm^3. Further, the “body weight change versus saline group” value in data set [3] (end of the experiment, p > 0.1) is “a significant change in the body weight of rats was not observed”. In addition, the “survival of mice during the experiment” value in data set [3] (n = 6 per group, 0.07 mmol DHA kg^−1 i.v. five times) is reported as “two mice treated with the DHA-Sol group died during the experiment”.

The values above are taken from paper PMC9053626 (RSC Advances, 2020).
